Measurements reported in publication PMC8319958 (ACS chemical biology, 2020).
One block for each compound: values may come before it. Numbered stars: 1 amine (or outer) side, 2 acyl side, 3 side chain; on linkers, the order of the positions; unused ones are H or OH. Peptide text beside a SMILES is read from it. * marks the point of attachment. AMC = Cc1cc(=O)oc2cc(N*)ccc12; Suc = O=C(CCC(=O)[*:2])[*:1]; Cbz = O=C(OCc1ccccc1)*

Experiments:
MM.1R = experiment: Cell viability; assay type: cell-based; details: 48 h, read-out: IC50 (cell viability)
proteasome = target: T1, proteasome (Homo sapiens, UniProt P28074); experiment: Proteasome stimulation in cells detected with TAS probes; assay type: cell-based; details: cells dosed 1 h with stimulator, washed, TAS3 added, monitored over 60 min
T1 sequence (P28074 60-263): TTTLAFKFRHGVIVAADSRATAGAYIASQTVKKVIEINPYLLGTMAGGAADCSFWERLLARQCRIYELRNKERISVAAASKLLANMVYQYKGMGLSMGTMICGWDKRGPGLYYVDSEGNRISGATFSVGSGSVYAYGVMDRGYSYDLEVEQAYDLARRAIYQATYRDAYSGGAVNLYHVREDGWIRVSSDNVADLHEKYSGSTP
In short: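 Cells (A549, 5000/well, adhered) were pretreated 1 h with test compound in culture medium and washed three times with PBS. They were then given 10 μM probe in modified KRBH buffer, and fluorescence was read on a plate reader for […]. After 25 min equilibration each well was zeroed, linear regression was fitted, and activity was expressed as % of the DMSO control.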

A549 cells = experiment: Live-cell probe cleavage in A549 cells, with or without proteasome inhibitors; assay type: cell-based; details: 10 μM probe, monitored over 60 min
20S CP = 20S CP (Homo sapiens, UniProt P28074); experiment: LC/MS assay of library peptide cleavage by 20S CP; assay type: biochemical; details: 12 μM peptide, 9 nM 20S CP, 50 mM Tris pH 7.4, 37 °C, 1 h, triplicate
In short: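 Peptide stocks were 600 μM in DMSO, diluted to 12 μM final in 50 mM Tris pH 7.4. One triplicate got purified 20S CP (9 nM final) and the other buffer alone; both ran 1 h at 37 °C. An equal volume of acetonitrile denatured the enzyme. LC/MS EIC peak areas of intact peptide were scaled to the buffer-control mean (set to 1) to give fraction remaining. The four-mer product mass confirmed the cleavage site.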

Compound: CC(C)C[C@@H](C=O)NC(=O)[C@H](CC(C)C)NC(=O)[C@H](CC(C)C)NC(=O)OCc1ccccc1 [MG-132] (Cbz-Leu-Leu-Leu-aldehyde)
IC50 (MM.1R): 264 nM

proteasome stimulation (% activity vs DMSO control) (proteasome): strong stimulators
Compound: CC(C)c1ccc2c(c1)c(SC(C)(C)C)c(CC(C)(C)C(=O)O)n2Cc1ccc(Cl)cc1 [MK-886]

Compound: Cc1cc(=O)oc2cc(NC(=O)[C@H](Cc3ccc(O)cc3)NC(=O)[C@@H](NC(=O)[C@H](CC(C)C)NC(=O)[C@H](CC(C)C)NC(=O)CCC(=O)O)C(C)C)ccc12 [Suc-LLVY-AMC] (Suc-LLVY-{AMC})
fluorescence signal (RFU) in cells compared to TAS1 (A549 cells): significantly lower

cleavage by 20S CP (in words) (20S CP): did not accept
Compound: D-Phe
